Measured values taken from ChEMBL document CHEMBL2203131, “An unusually cold active nitroreductase for prodrug activations” (Bioorg Med Chem, 2012).

Experiments:
[1] = Ratio of apparent Kcat to apparent Km for Escherichia coli NfsB-mediated prodrug conversion using NADPH as cofactor by steady state kinetics analysis; type: ADME
[2] = Ratio of apparent Kcat to apparent Km for Escherichia coli NfsB-mediated prodrug conversion using NADH as cofactor by steady state kinetics analysis; type: ADME
[3] = Prodrug conversion in Tris-HCl buffer using NADH as cofactor assessed as Escherichia coli NfsB-mediated reduction by steady state kinetics analysis; type: ADME; conditions: for Km: read-out: Km(app)
[4] = Ratio of apparent Kcat to apparent Km for Staphylococcus saprophyticus ATCC 15305 Ssap-NtrB-mediated reduction by steady state kinetics analysis; type: ADME
Outline: (§1)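 Steady-state kinetics with purified His6-Ssap-NtrB used CB1954 at 0.05–4 mM or a series of SN23862 concentrations in 50 mM Tris-Cl pH 7.0 containing 4% DMSO. Parameters came from nonlinear Michaelis–Menten fitting. One unit is defined as 1 µmol substrate converted per min, and specific activity was expressed per mg active enzyme.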

[5] = Prodrug conversion in Tris-HCl buffer using NADPH as cofactor assessed as Escherichia coli NfsB-mediated reduction by steady state kinetics analysis; type: ADME; conditions: for Km: read-out: Km(app)
[6] = Prodrug conversion in Tris-HCl buffer assessed as Staphylococcus saprophyticus ATCC 15305 Ssap-NtrB-mediated reduction by steady state kinetics analysis; type: ADME; conditions: for Km: read-out: Km(app); outline: as §1
[7] = Ratio of apparent Kcat/apparent Km for Escherichia coli NfsB to apparent Kcat/apparent Km for Staphylococcus saprophyticus ATCC 15305 Ssap-NtrB; type: ADME
[8] = Prodrug conversion in Tris-HCl buffer assessed as Staphylococcus saprophyticus ATCC 15305 Ssap-NtrB-mediated [5-(aziridin-1-yl)-2-hydroxyamino-4-nitrobenzamide] formation after 30 mins by HPLC analysis; type: ADME; conditions: 0.5 h
Outline: (§2)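 CB1954 (1 mM final) or SN23862 (80 µM) was incubated in degassed 50 mM Tris-Cl pH 7.0, kept anaerobic by nitrogen bubbling, with 50 µg/ml Ssap-NtrB and 3.4 mM NADPH for at least 30 min at 18–20 °C. Reactions were stopped with ice-cold methanol, held at −80 °C, then centrifuged. Products were resolved by reverse-phase C18 HPLC with an acetonitrile–water gradient. Detection was at 260/420 nm, or 390/450 nm for SN23862.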

[9] = Ratio of apparent Kcat to apparent Km for Bacillus amyloliquefaciens CAMR 0454 ywrO-mediated prodrug conversion using NADPH as cofactor by steady state kinetic analysis; type: ADME
[10] = Ratio of apparent Kcat to apparent Km for Escherichia coli NfsA-mediated prodrug conversion using NADPH as cofactor by steady state kinetic analysis; type: ADME
[11] = Prodrug conversion in buffer using NADH as cofactor assessed as Escherichia coli AzoR-mediated reduction by steady state kinetics analysis; type: ADME
[12] = test system: Staphylococcus saprophyticus; assay: Activity of Staphylococcus saprophyticus ATCC 15305 Ssap-NtrB assessed as residual activity measured for 10 mins at 15 degC by spectrophotometric analysis
[13] = Prodrug conversion in Tris-HCl buffer assessed as Staphylococcus saprophyticus ATCC 15305 Ssap-NtrB-mediated [5-(aziridin-1-yl)-4-hydroxyamino-2-nitrobenzamide] formation after 30 mins by HPLC analysis; type: ADME; conditions: 0.5 h; outline: as §2
[14] = test system: Staphylococcus saprophyticus; assay: Activity of Staphylococcus saprophyticus ATCC 15305 Ssap-NtrB assessed as residual activity measured for 10 mins at 3 degC by spectrophotometric analysis
[15] = Ratio of apparent Kcat to apparent Km for Escherichia coli AzoR-mediated prodrug conversion using NADPH as cofactor by steady state kinetic analysis; type: ADME
[16] = Prodrug conversion in buffer using NADPH as cofactor assessed as Escherichia coli AzoR-mediated reduction by steady state kinetics analysis; type: ADME
[17] = Ratio of apparent Kcat to apparent Km for Escherichia coli AzoR-mediated prodrug conversion using NADH as cofactor by steady state kinetic analysis; type: ADME
[18] = Ratio of apparent Km for Escherichia coli NfsB-mediated prodrug conversion to apparent Km for Staphylococcus saprophyticus ATCC 15305 Ssap-NtrB-mediated prodrug conversion; type: ADME
[19] = Prodrug conversion in sodium phosphate buffer using NADPH as cofactor assessed as Bacillus amyloliquefaciens CAMR 0454 ywrO-mediated reduction by steady state kinetics analysis; type: ADME
[20] = Prodrug conversion in buffer using NADPH as cofactor assessed as Escherichia coli NfsA-mediated reduction by steady state kinetics analysis; type: ADME
[21] = Prodrug conversion in sodium phosphate buffer using NAD(P)H as cofactor assessed as Bacillus amyloliquefaciens CAMR 0454 ywrO-mediated reduction by steady state kinetics analysis; type: ADME
[22] = Prodrug conversion in Tris-HCl buffer assessed as Staphylococcus saprophyticus ATCC 15305 Ssap-NtrB-mediated reduction after 30 mins by HPLC analysis; type: ADME; conditions: 0.5 h; outline: as §2

Compound | Kcat/Km [1] [M⁻¹ s⁻¹] | Kcat/Km [2] [M⁻¹ s⁻¹] | Kcat(app) [3] [s⁻¹] | Km [3] [µM] | Kcat/Km [4] [M⁻¹ s⁻¹] | Kcat(app) [5] [s⁻¹] | Km [5] [µM] | Kcat(app) [6] [s⁻¹] | Km [6] [µM] | Activity [12] [%] | Activity [14] [%] | further results
NC(=O)N/N=C/c1ccc([N+](=O)[O-])o1 [NITROFURAZONE] | 61764 | 66875 | 10.7 | 160 | 44180 | 10.5 | 170 | 2.2 | 49.8 | – | – | Ratio [7]: 1.4
NC(=O)c1cc(N2CC2)c([N+](=O)[O-])cc1[N+](=O)[O-] [TRETAZICAR] | 7300 | 5600 | 62 | 11000 | 2120 | 26 | 3600 | 2.26 | 1070 | 55 | 55 | Drug metabolism [8]: Active; Kcat/Km [9]: 13268 M⁻¹ s⁻¹; Kcat/Km [10]: 73000 M⁻¹ s⁻¹; Kcat(app) [11]: 0.15 s⁻¹; Km ([11]; read-out: Km(app)): 6600 µM; Drug metabolism [13]: Active; Kcat/Km [15]: 110 M⁻¹ s⁻¹; Kcat(app) [16]: 0.15 s⁻¹; Km ([16]; read-out: Km(app)): 1400 µM; Kcat/Km [17]: 23 M⁻¹ s⁻¹; Ratio [18]: 20; Kcat(app) [19]: 8.2 s⁻¹; Km ([19]; read-out: Km(app)): 618 µM; Kcat(app) [20]: 16 s⁻¹; Km ([20]; read-out: Km(app)): 220 µM
NC(=O)c1cc(N(CCCl)CCCl)c([N+](=O)[O-])cc1[N+](=O)[O-] | – | – | – | – | 9350 | – | – | 0.77 | 82.4 | 60 | 60 | Drug metabolism [21]: Not Active; Drug metabolism [22]: Active
